By IC50 is commonly meant the concentration that gives 50% inhibition.

Some results are limits rather than exact numbers.

We go through 28 compounds from ChEMBL document CHEMBL4368925, “Design, synthesis, and screening of novel ursolic acid derivatives as potential anti-cancer agents that target the HIF-1α pathway” (Bioorg Med Chem Lett, 2019).

The subject of the test is Hep 3B2. Kind of test: Cytotoxicity against human Hep3B cells assessed as reduction in cell viability after 24 hrs in normoxic condition by MTT assay. Type of test: cell-based. In outline:
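Hep3B viability by MTT assay after 24 h compound treatment under normoxia; table values are means, n=3.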
In the case of `C[C@H]1[C@H](C)CC[C@]2(C(=O)O)CC[C@]3(C)C(=CC[C@@H]4[C@@]5(C)CC(=C\c6ccccc6)/C(=N\NC(=N)N)C(C)(C)[C@@H]5CC[C@]43C)[C@H]12`, the IC50 was over 100 µM.

For the compound `C[C@H]1[C@H](C)CC[C@]2(C(=O)O)CC[C@]3(C)C(=CC[C@@H]4[C@@]5(C)CC(=C\c6ccccc6F)/C(=N\NC(=N)N)C(C)(C)[C@@H]5CC[C@]43C)[C@H]12`, the IC50 was over 100 µM.

For the compound `C[C@H]1[C@H](C)CC[C@]2(C(=O)OCc3ccc(Cl)cc3Cl)CC[C@]3(C)C(=CC[C@@H]4[C@@]5(C)CC/C(=N\NC(=N)N)C(C)(C)[C@@H]5CC[C@]43C)[C@H]12`, the IC50 was over 100 µM.

`Cc1ccc(COC(=O)[C@]23CC[C@@H](C)[C@H](C)[C@H]2C2=CC[C@@H]4[C@@]5(C)CC/C(=N\NC(=N)N)C(C)(C)[C@@H]5CC[C@@]4(C)[C@]2(C)CC3)cc1`: the 50% inhibitory concentration (IC50) was 18 µM.

Take `Cc1ccc(/C=C2\C[C@]3(C)[C@H]4CC=C5[C@@H]6[C@@H](C)[C@H](C)CC[C@]6(C(=O)O)CC[C@@]5(C)[C@]4(C)CC[C@H]3C(C)(C)\C2=N\NC(=N)N)cc1`: the IC50 was over 100 µM.

In the case of `C[C@H]1[C@H](C)CC[C@]2(C(=O)OCc3ccc(Cl)cc3)CC[C@]3(C)C(=CC[C@@H]4[C@@]5(C)CC/C(=N\NC(=N)N)C(C)(C)[C@@H]5CC[C@]43C)[C@H]12`, the IC50 was 32.1 µM.

`C[C@H]1[C@H](C)CC[C@]2(C(=O)OCc3cccc(Cl)c3)CC[C@]3(C)C(=CC[C@@H]4[C@@]5(C)CC/C(=N\NC(=N)N)C(C)(C)[C@@H]5CC[C@]43C)[C@H]12`: the IC50 was determined as 34.1 µM.

On to `C[C@H]1[C@H](C)CC[C@]2(C(=O)O)CC[C@]3(C)C(=CC[C@@H]4[C@@]5(C)CC(=C\c6cccc7ccccc67)/C(=N\NC(=N)N)C(C)(C)[C@@H]5CC[C@]43C)[C@H]12`, for which the IC50 was over 100 µM.

With `C[C@H]1[C@H](C)CC[C@]2(C(=O)O)CC[C@]3(C)C(=CC[C@@H]4[C@@]5(C)CC(=C\c6c(Cl)cccc6Cl)/C(=N\NC(=N)N)C(C)(C)[C@@H]5CC[C@]43C)[C@H]12`, the IC50 is over 100 µM.

For the compound `C[C@H]1[C@H](C)CC[C@]2(C(=O)O)CC[C@]3(C)C(=CC[C@@H]4[C@@]5(C)CC(=C\c6ccc(F)cc6)/C(=N\NC(=N)N)C(C)(C)[C@@H]5CC[C@]43C)[C@H]12`, the IC50 is over 100 µM.

Turning to `C[C@H]1[C@H](C)CC[C@]2(C(=O)OCc3c(Cl)cccc3Cl)CC[C@]3(C)C(=CC[C@@H]4[C@@]5(C)CC/C(=N\NC(=N)N)C(C)(C)[C@@H]5CC[C@]43C)[C@H]12`, the IC50 turned out to be 22.3 µM.

Turning to `C[C@H]1[C@H](C)CC[C@]2(C(=O)OCc3ccc(F)cc3)CC[C@]3(C)C(=CC[C@@H]4[C@@]5(C)CC/C(=N\NC(=N)N)C(C)(C)[C@@H]5CC[C@]43C)[C@H]12`, the IC50 was found to be 12.9 µM.

On to `CCOC(=O)[C@]12CC[C@@H](C)[C@H](C)[C@H]1C1=CC[C@@H]3[C@@]4(C)CC/C(=N\NC(=N)N)C(C)(C)[C@@H]4CC[C@@]3(C)[C@]1(C)CC2`, for which the IC50 worked out at 6 µM.

Regarding `C[C@H]1[C@H](C)CC[C@]2(C(=O)O)CC[C@]3(C)C(=CC[C@@H]4[C@@]5(C)CC(=C\c6ccco6)/C(=N\NC(=N)N)C(C)(C)[C@@H]5CC[C@]43C)[C@H]12`, the IC50 is over 100 µM.

Turning to `C[C@H]1[C@H](C)CC[C@]2(C(=O)O)CC[C@]3(C)C(=CC[C@@H]4[C@@]5(C)CC(=C\c6cccc(F)c6)/C(=N\NC(=N)N)C(C)(C)[C@@H]5CC[C@]43C)[C@H]12`, the IC50 is 10.5 µM.

As to `C[C@H]1[C@H](C)CC[C@]2(C(=O)O)CC[C@]3(C)C(=CC[C@@H]4[C@@]5(C)CC/C(=N\NC(N)=S)C(C)(C)[C@@H]5CC[C@]43C)[C@H]12`, the IC50 is over 100 µM.

With `C[C@H]1[C@H](C)CC[C@]2(C(=O)O)CC[C@]3(C)C(=CC[C@@H]4[C@@]5(C)CC(=C\c6ccccc6Cl)/C(=N\NC(=N)N)C(C)(C)[C@@H]5CC[C@]43C)[C@H]12`, the IC50 was over 100 µM.

For the compound `COC(=O)[C@]12CC[C@@H](C)[C@H](C)[C@H]1C1=CC[C@@H]3[C@@]4(C)CC/C(=N\NC(=N)N)C(C)(C)[C@@H]4CC[C@@]3(C)[C@]1(C)CC2`, the IC50 was over 100 µM.

`C[C@H]1[C@H](C)CC[C@]2(C(=O)O)CC[C@]3(C)C(=CC[C@@H]4[C@@]5(C)CC(=C\c6cccc(Br)c6)/C(=N\NC(=N)N)C(C)(C)[C@@H]5CC[C@]43C)[C@H]12`: the IC50 is over 100 µM.

`C[C@H]1[C@H](C)CC[C@]2(C(=O)O)CC[C@]3(C)C(=CC[C@@H]4[C@@]5(C)CC/C(=N\NC(N)=O)C(C)(C)[C@@H]5CC[C@]43C)[C@H]12`: the IC50 came out at 69.8 µM.

Consider `CCCCCOC(=O)[C@]12CC[C@@H](C)[C@H](C)[C@H]1C1=CC[C@@H]3[C@@]4(C)CC/C(=N\NC(=N)N)C(C)(C)[C@@H]4CC[C@@]3(C)[C@]1(C)CC2`, for which the IC50 is 22 µM.

Turning to `C[C@H]1[C@H](C)CC[C@]2(C(=O)O)CC[C@]3(C)C(=CC[C@@H]4[C@@]5(C)CC[C@H](O)C(C)(C)[C@@H]5CC[C@]43C)[C@H]12` [URSOLIC ACID], the IC50 amounted to 23.8 µM.

On to `C[C@H]1[C@H](C)CC[C@]2(C(=O)O)CC[C@]3(C)C(=CC[C@@H]4[C@@]5(C)CC(=C\c6cccc(Cl)c6)/C(=N\NC(=N)N)C(C)(C)[C@@H]5CC[C@]43C)[C@H]12`, for which the IC50 is over 100 µM.

`C[C@H]1[C@H](C)CC[C@]2(C(=O)O)CC[C@]3(C)C(=CC[C@@H]4[C@@]5(C)CC(=C\c6ccccc6Br)/C(=N\NC(=N)N)C(C)(C)[C@@H]5CC[C@]43C)[C@H]12`: the IC50 is over 100 µM.

In the case of `C[C@H]1[C@H](C)CC[C@]2(C(=O)O)CC[C@]3(C)C(=CC[C@@H]4[C@@]5(C)CC(=C\c6ccc([N+](=O)[O-])cc6)/C(=N\NC(=N)N)C(C)(C)[C@@H]5CC[C@]43C)[C@H]12`, the IC50 was over 100 µM.

Turning to `C[C@H]1[C@H](C)CC[C@]2(C(=O)O)CC[C@]3(C)C(=CC[C@@H]4[C@@]5(C)CC(=C\c6ccc(Cl)cc6Cl)/C(=N\NC(=N)N)C(C)(C)[C@@H]5CC[C@]43C)[C@H]12`, the IC50 is over 100 µM.

As for `C[C@H]1[C@H](C)CC[C@]2(C(=O)O)CC[C@]3(C)C(=CC[C@@H]4[C@@]5(C)CC(=C\c6cccs6)/C(=N\NC(=N)N)C(C)(C)[C@@H]5CC[C@]43C)[C@H]12`, the IC50 is over 100 µM.

For `C[C@H]1[C@H](C)CC[C@]2(C(=O)O)CC[C@]3(C)C(=CC[C@@H]4[C@@]5(C)CC/C(=N\NC(=N)N)C(C)(C)[C@@H]5CC[C@]43C)[C@H]12`, the IC50 was over 100 µM.
